Results from ChEMBL document CHEMBL4834396, “Molecular Recognition and Imaging of Human Telomeric G-Quadruplex DNA in Live Cells: A Systematic Advancement of Thiazole Orange Scaffold To Enhance Binding Specificity and Inhibition of Gene Expression” (J Med Chem, 2021).
Activity calls are given as the source filed them. The calls are words filed in the database; no cut-off is given here.

How the values were obtained:
[1] = system: Quadruplex DNA [UNDEFINED MUTATION]; experiment: Effect on confirmation of telomeric Htg24 G-quadruplex DNA G22A mutant (unknown origin) assessed as hybrid topology at 5 uM at pH 7.4 by circular dichroism analysis; assay type: nucleic-acid assay; details: Homo sapiens
In short: (§1)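 CD spectra recorded on G4-DNA and ligand, each at 5 μM, in 10 mM Tris-HCl, pH 7.4, with 60 mM KCl. Scan range 220–340 nm in a 1 mm quartz cuvette, 1 nm bandwidth and step, 0.5 s/point. Each spectrum is the average of three scans.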

Quadruplex DNA [2] = experiment: Stabilization of telomeric Htg24 G-quadruplex DNA (unknown origin) assessed as inhibition of DNA amplification at 20 uM by PCR analysis; assay type: nucleic-acid assay
In short: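 Taq polymerase stop assay: Htg24 or its non-G4 mutant template (5 μM) with 2 μM of each oligomer, […] and ligand at 0–20 μM. Cycling was 94 °C for 5 min, then 30 cycles of 94/56/72 °C at 30 s each. Products were resolved on 15% PAGE and stained with SYBR Gold.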

HeLa [3] = experiment: Effect on telomere length in human HeLa cells assessed as reduction of telomere length incubated for 18 days by qRT-PCR analysis; assay type: functional, cell-based; details: dose 0.5-4 µM, time 18.0 day
In short: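 HeLa cells were treated with graded compound concentrations (0–4 μM) for 18 days. Genomic DNA was isolated by proteinase K digestion and phenol/chloroform extraction. Relative telomere length was measured by qPCR against hRPLPO using the ΔΔCt method; three independent experiments.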

[4] = Water solubility of compound at 25 degreeC; assay type: physicochemical
In short: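 Solubility in water measured at 25 °C.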

[5] = system: Quadruplex DNA [UNDEFINED MUTATION]; experiment: Binding affinity to telomeric Htg24 G-quadruplex DNA A20G mutant (unknown origin) assessed as negative fluorescence signal at 5 uM under pH condition 7.4 by fluorescence titration analysis; assay type: nucleic-acid assay; details: Homo sapiens
In short: (§2)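 Ligand 5 μM mixed with wild-type or point-mutant Htg24 in Tris-HCl buffer with 60 mM KCl; signal change calculated as (F mutant − F wild type)/F wild type.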

DNA = experiment: Binding affinity to ds26 DNA (unknown origin) assessed as dissociation constant by isothermal titration calorimetric analysis; assay type: nucleic-acid assay
In short: (§3)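 ITC at 25 °C: DNA preannealed at 95 °C for 5 min, cooled and held at 4 °C overnight, in 25 mM KH2PO4, 60 mM KCl, pH 7.4, 0.5% DMSO. DNA 10 μM in cell, ligand 500 μM in syringe; 19 injections of 4 s, 150 s apart, 750 rpm stirring; blank heat subtracted before model fitting.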

Quadruplex DNA [6] = experiment: Binding affinity to telomeric Htg24 G-quadruplex DNA (unknown origin) assessed as dissociation constant by isothermal titration calorimetric analysis; assay type: nucleic-acid assay; in short: as §3
[7] = system: Quadruplex DNA [UNDEFINED MUTATION]; experiment: Binding affinity to telomeric Htg24 G-quadruplex DNA G23T mutant (unknown origin) assessed as fluorescence signal at 5 uM under pH condition 7.4 by fluorescence titration analysis; assay type: nucleic-acid assay; details: Homo sapiens
In short: (§4)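 Ligand held at 5 μM and mixed with each Htg24 point mutant in Tris-HCl buffer containing 60 mM KCl, pH 7.4. Fluorescence was read, and the signal change was computed as (F mutant − F wild type)/F wild type.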

[8] = system: Quadruplex DNA [UNDEFINED MUTATION]; experiment: Binding affinity to telomeric Htg24 G-quadruplex DNA T18G mutant (unknown origin) assessed as negative fluorescence signal at 5 uM under pH condition 7.4 by fluorescence titration analysis; assay type: nucleic-acid assay; details: Homo sapiens; in short: as §4
Quadruplex DNA [9] = experiment: Binding affinity to telomeric Htg24 G-quadruplex DNA (unknown origin) assessed as fluorescence quantum yield by fluorescence spectrophotometric method; assay type: nucleic-acid assay
In short: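 Fluorescence quantum yield determined against fluorescein (Φ = 0.95) in 1% NaOH ethanol. Five increasing ligand concentrations added to fixed DNA, with absorbance and emission recorded for each.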

HeLa [10] = experiment: Downregulation of hTERT mRNA expression in human HeLa cells at 5 to 20 uM by qRT-PCR analysis; assay type: functional, cell-based; details: dose 5-20 µM
In short: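 HeLa cells were treated with graded compound concentrations, then incubated 36 h. RNA was extracted with Trizol/chloroform, reverse transcribed and quantified by qRT-PCR. GAPDH served as internal control, with relative expression by the ΔΔCt method; three independent experiments, mean ± SD.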

[11] = system: Quadruplex DNA [UNDEFINED MUTATION]; experiment: Effect on confirmation of telomeric Htg24 G-quadruplex DNA A20G mutant (unknown origin) assessed as hybrid topology at 5 uM at pH 7.4 by circular dichroism analysis; assay type: nucleic-acid assay; details: Homo sapiens; in short: as §1
[12] = system: Quadruplex DNA [UNDEFINED MUTATION]; experiment: Binding affinity to telomeric Htg24 G-quadruplex DNA G15A mutant (unknown origin) assessed as fluorescence signal at 5 uM under pH condition 7.4 by fluorescence titration analysis; assay type: nucleic-acid assay; details: Homo sapiens
[13] = system: Quadruplex DNA [UNDEFINED MUTATION]; experiment: Effect on confirmation of telomeric Htg24 G-quadruplex DNA G22C mutant (unknown origin) assessed as hybrid topology at 5 uM at pH 7.4 by circular dichroism analysis; assay type: nucleic-acid assay; details: Homo sapiens; in short: as §1
Quadruplex DNA [14] = experiment: Binding affinity to telomeric Htg24 G-quadruplex DNA (unknown origin) assessed as change in melting temperature at 5 uM at pH 7.4 by circular dichroism analysis; assay type: nucleic-acid assay
In short: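 CD melting: G4-DNA 5 μM with ligand 5 μM in 10 mM Tris-HCl pH 7.4, 60 mM KCl; signal recorded at 1 °C intervals from 25 to 95 °C, heating 1.0 °C/min.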

rRNA = experiment: Binding affinity to rRNA (unknown origin) assessed as equilibrium binding constant at 5 uM at 25 degreeC […]; assay type: nucleic-acid assay
In short: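 Fluorescence titration: ligand 5 μM in 10 mM Tris-HCl pH 7.4 with 60 mM KCl, nucleic acid added until saturation, 25 °C. Keq from nonlinear fit of F/F0 to an independent-site model.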

[15] = system: Quadruplex DNA [UNDEFINED MUTATION]; experiment: Effect on confirmation of telomeric Htg24 G-quadruplex DNA T18G mutant (unknown origin) assessed as hybrid topology at 5 uM at pH 7.4 by circular dichroism analysis; assay type: nucleic-acid assay; details: Homo sapiens; in short: as §1
HeLa [16] = experiment: Antiproliferative activity against human HeLa cells assessed as reduction in cell viability […] by MTT assay; assay type: functional, cell-based
Quadruplex DNA [17] = experiment: Binding affinity to G4 quadruplex DNA in human U87 cells assessed as decrease in fluorescence intensity at 5 uM in presence of 5 to 20 uM BRACO19 by DAPI staining based confocal laser microscopic analysis; assay type: cell-based
In short: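 Live U87 cells stained with ligand (5 μM) plus DAPI, with BRACO19 added at 0, 5, 10, 15 or 20 μM. Confocal imaging with excitation at 488 or 571 nm for the ligand and 402 nm for DAPI; nuclear spot fluorescence intensity scored.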

[18] = system: Quadruplex DNA [UNDEFINED MUTATION]; experiment: Binding affinity to telomeric Htg24 G-quadruplex DNA G16C mutant (unknown origin) assessed as negative fluorescence signal at 5 uM under pH condition 7.4 by fluorescence titration analysis; assay type: nucleic-acid assay; details: Homo sapiens; in short: as §2
[19] = system: Quadruplex DNA [UNDEFINED MUTATION]; experiment: Binding affinity to telomeric Htg24 G-quadruplex DNA G16T mutant (unknown origin) assessed as negative fluorescence signal at 5 uM under pH condition 7.4 by fluorescence titration analysis; assay type: nucleic-acid assay; details: Homo sapiens; in short: as §2
[20] = system: Quadruplex DNA [UNDEFINED MUTATION]; experiment: Effect on confirmation of telomeric Htg24 G-quadruplex DNA A14G mutant (unknown origin) assessed as hybrid topology at 5 uM at pH 7.4 by circular dichroism analysis; assay type: nucleic-acid assay; details: Homo sapiens; in short: as §1
HepG2 = experiment: Antiproliferative activity against human HepG2 cells assessed as reduction in cell viability […] by MTT assay; assay type: functional, cell-based
[21] = system: Quadruplex DNA [UNDEFINED MUTATION]; experiment: Binding affinity to telomeric Htg24 G-quadruplex DNA G22T mutant (unknown origin) assessed as negative fluorescence signal at 5 uM under pH condition 7.4 by fluorescence titration analysis; assay type: nucleic-acid assay; details: Homo sapiens; in short: as §4

Activity [1]: Active | Activity (Quadruplex DNA [2]): Active | solubility [4]: 122 µM | Activity [5]: Active | Kd (DNA): 2.97 µM | Kd (Quadruplex DNA [6]): 0.65 µM | Activity [7]: inactive | Activity [8]: Active | Activity (Quadruplex DNA [9]): 0.217 | Activity [11]: Active | Activity [12]: inactive | Activity [13]: Active | ΔTm (Quadruplex DNA [14]): 9.1 °C | Kb (rRNA): 620000 M⁻¹ | Activity [15]: Active | IC50 (HeLa [16]): 16.3 µM | Activity [18]: Active | Activity [19]: Active | Activity [20]: Active | IC50 (HepG2): 12.8 µM | Activity [21]: Active
SMILES: CN(C)c1ccc(/C=C/c2cc(/C=C3\Sc4ccccc4N3CCCN3CCOCC3)c3ccccc3[n+]2C)cc1.[I-]
Activity (HeLa [3]): Dose-Dependent Effect | Activity (HeLa [10]): Active | Activity (Quadruplex DNA [17]): Active
